Values after ≈ are worked out from the molar mass of the structure shown.
Key:
[1] = tested on: Human immunodeficiency virus 1; test: Antiviral activity against wild type HIV1 harboring reverse transcriptase Y181C mutant infected in human MT2 cells assessed as protection from virus-induced cytopathicity by MTT assay; format: functional, organism-based
[2] = tested on: Human immunodeficiency virus 1; test: Antiviral activity against wild type HIV1 harboring reverse transcriptase K103N/Y181C mutant infected in human MT2 cells assessed as protection from virus-induced cytopathicity by MTT assay; format: functional, organism-based
[3] = Aqueous solubility of the compound at pH 6.5 after 48 hrs by shake-flask method; format: physicochemical
Procedure, shortened: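 Shake-flask method: excess solid stirred in Britton–Robinson buffer, pH 6.5, for 48 h at 25 °C. The supernatant was passed through a 0.2 μm filter and quantified by UV–vis spectrophotometry. Piroxicam served as the control.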

[4] = tested on: Human immunodeficiency virus 1; test: Antiviral activity against wild type HIV1 3B infected in human MT2 cells assessed as protection from virus-induced cytopathicity by MTT assay; format: functional, organism-based; details: Human immunodeficiency virus 1, 3B
[5] = Cytotoxicity against human MT2 cells assessed as reduction in cell viability by MTT assay; format: cell-based
[6] = Human immunodeficiency virus 1, MT2, read-out: EC50

SMILES | EC50 [1, 6] [nM] | EC50 [2, 6] [nM] | solubility thermodynamic at 48 h [3] [µg/mL] | EC50 [4] [nM] | CC50 [5] [nM] | EC50 ([1]; mt2) | EC50 ([2]; mt2)
N#C/C=C/c1cc(Cl)cc(Oc2ccc(Cl)cc2OCCn2ccc(=O)[nH]c2=O)c1 | 49 | 220 | – | – | – | – | –
N#C/C=C/c1cc(F)cc(Oc2ccc(F)cc2OCCn2ccc(=O)[nH]c2=O)c1 | 16 | 85 | 10.8 (≈ 26.3 µM) | – | – | – | –
N#C/C=C/c1cc(Cl)cc(Oc2ccccc2OCCn2ccc(=O)[nH]c2=O)c1 | 46 | 24 | 510 (≈ 1240 µM) | 0.31 | 18000 | – | –
N#Cc1cc2c(Oc3ccccc3OCCn3ccc(=O)[nH]c3=O)cccc2[nH]1 | 38000 | 5500 | – | 56 | 72000 | – | –
Cc1cc(Oc2ccccc2OCCn2ccc(=O)[nH]c2=O)c2cc(C#N)[nH]c2c1 | – | 800 | – | 10 | 1200 | Not Active | –
N#Cc1cc2c(Oc3ccccc3OCCn3ccc(=O)[nH]c3=O)cc(Cl)cc2[nH]1 | 27000 | 2700 | – | 340 | 81000 | – | –
N#Cc1cc2c(Oc3ccccc3OCCn3ccc(=O)[nH]c3=O)cccc2o1 | – | 420 | – | 18 | > 100000 | Not Active | –
N#Cc1cc2c(Oc3ccccc3OCCn3ccc(=O)[nH]c3=O)cc(Cl)cc2o1 | 1900 | 260 | – | 19 | > 100000 | – | –
N#Cc1cc2c(Oc3ccc(F)cc3OCCn3ccc(=O)[nH]c3=O)cccc2o1 | 3500 | 4000 | – | 40 | > 100000 | – | –
N#Cc1cc2c(Oc3ccc(Cl)cc3OCCn3ccc(=O)[nH]c3=O)cccc2o1 | – | – | – | 7 | 7000 | Not Active | Not Active
N#Cc1cc2c(Oc3ccccc3OCCn3ccc(=O)[nH]c3=O)cccn2c1 | 310 | 11 | – | 0.38 | > 100000 | – | –
N#Cc1cc2c(Oc3ccccc3OCCn3ccc(=O)[nH]c3=O)cc(Cl)cn2c1 | 220 | 22 | – | 3.7 | 39000 | – | –
N#Cc1cc2c(Oc3ccccc3OCCn3ccc(=O)[nH]c3=O)cc(F)cn2c1 | 170 | 68 | – | 0.7 | 40000 | – | –
N#Cc1cc2c(Oc3ccc(F)cc3OCCn3ccc(=O)[nH]c3=O)cccn2c1 | 600 | 220 | – | 2.7 | 100000 | – | –
N#Cc1cc2c(Oc3ccc(F)cc3OCCn3ccc(=O)[nH]c3=O)cc(F)cn2c1 | 250 | 10 | 43.8 (≈ 103 µM) | 0.4 | 50000 | – | –
N#Cc1cc2c(Oc3ccc(F)cc3OCCn3ccc(=O)[nH]c3=O)cc(Cl)cn2c1 | 160 | 110 | – | 2.5 | 15000 | – | –

SMILES | EC50 [1, 6] [nM] | EC50 [2, 6] [nM] | solubility thermodynamic at 48 h [3] [µg/mL] | EC50 [4] [nM] | CC50 [5] [nM] | EC50 ([1]; mt2) | EC50 ([2]; mt2)
O=c1ccn(CCOc2ccccc2Oc2cccc3ccccc23)c(=O)[nH]1 | 5700 | 5000 | – | 60 | 80000 | – | –
Cc1ccc2c(Oc3ccccc3OCCn3ccc(=O)[nH]c3=O)cccc2c1 | 12000 | 15000 | – | 250 | 40000 | – | –
O=c1ccn(CCOc2ccccc2Oc2cccc3cc(Cl)ccc23)c(=O)[nH]1 | 1000 | 710 | – | 14 | > 100000 | – | –
O=c1ccn(CCOc2ccccc2Oc2cc(Cl)cc3cc(Cl)ccc23)c(=O)[nH]1 | 430 | 520 | – | 38 | 45000 | – | –
N#Cc1ccc2c(Oc3ccccc3OCCn3ccc(=O)[nH]c3=O)cccc2c1 | 19 | 15 | 4.3 (≈ 10.8 µM) | 0.53 | > 100000 | – | –
N#Cc1ccc2c(Oc3ccccc3OCCn3ccc(=O)[nH]c3=O)cc(Cl)cc2c1 | 13 | 7.5 | – | 2.2 | 24000 | – | –
N#Cc1ccc2c(Oc3ccc(F)cc3OCCn3ccc(=O)[nH]c3=O)cc(Cl)cc2c1 | 5.3 | 46 | – | 4.5 | 16000 | – | –
N#Cc1ccc2c(Oc3ccc(Cl)cc3OCCn3ccc(=O)[nH]c3=O)cc(Cl)cc2c1 | 49 | 250 | – | 11 | 20000 | – | –
N#Cc1ccc2c(Oc3ccc(F)cc3OCCn3ccc(=O)[nH]c3=O)cccc2c1 | 10 | 48 | – | 0.49 | > 100000 | – | –
N#Cc1ccc2c(Oc3ccc(Cl)cc3OCCn3ccc(=O)[nH]c3=O)cccc2c1 | 48 | 150 | – | 1.5 | > 100000 | – | –
N#Cc1ccc2c(Oc3ccccc3OCCn3ccc(=O)[nH]c3=O)cc(F)cc2c1 | 8 | 6 | – | 1.1 | > 100000 | – | –
N#Cc1ccc2c(Oc3ccc(F)cc3OCCn3ccc(=O)[nH]c3=O)cc(F)cc2c1 | 5.6 | 21 | – | 1.9 | > 100000 | – | –
N#Cc1ccc2c(Oc3ccc(Cl)cc3OCCn3ccc(=O)[nH]c3=O)cc(F)cc2c1 | 32 | 150 | – | 5 | 18000 | – | –
Cc1ccnc2c1NC(=O)c1cccnc1N2C1CC1 [NEVIRAPINE] | – | – | – | – | > 100000 | Not Active | Not Active
CN1C(C(=O)Nc2ccccn2)=C(O)c2ccccc2S1(=O)=O [PIROXICAM] | – | – | 5 (≈ 15.1 µM) | – | – | – | –

Reference: ChEMBL document CHEMBL3351558, “Picomolar Inhibitors of HIV-1 Reverse Transcriptase: Design and Crystallography of Naphthyl Phenyl Ethers” (ACS Med Chem Lett, 2014)
